Data: ChEMBL document CHEMBL4346672, “Antimicrobial and KPC/AmpC inhibitory activity of functionalized benzosiloxaboroles” (Eur J Med Chem, 2019)
In brackets after ≈: the same amount, converted by molar mass. Activity calls are given as the source filed them. The calls are words filed in the database; no cut-off is given here.

How the values were obtained:
Proteus mirabilis [1] = assay: Antibacterial activity against Proteus mirabilis ATCC 12453 assessed as fold reduction of MIC in presence of efflux pump inhibitor PAbetaN incubated for 18 hrs by broth microdilution method; type: functional
Summary of the method: (§1)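 MICs determined with and without PAβN at 50 mg/L in Mueller-Hinton broth containing 1 mM MgSO₄. 2-fold serial dilutions per CLSI. Fold change taken from the paired MICs after 35 °C, 18 h.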

Enterococcus faecium [2] = assay: Antibacterial activity against Enterococcus faecium ATCC 6057 measured after 18 hrs by CLSI broth dilution method; type: functional; settings: ATCC 6057, 18 h
Summary of the method: (§2)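 Broth MIC in Mueller-Hinton II broth following CLSI, compounds dissolved in DMSO. Strains subcultured twice on tryptic soy agar before testing. Growth read after 35 °C, 18 h.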

[3] = tested on: Stenotrophomonas maltophilia; assay: Antibacterial activity against Stenotrophomonas maltophilia ATCC 13637 measured after 18 hrs by CLSI broth dilution method; type: functional; settings: ATCC 13637, 18 h; summary of the method: as §2
Bacillus subtilis = assay: Antibacterial activity against Bacillus subtilis ATCC 6633 assessed as diameter of zone inhibition measured after 18 hrs by CLSI disc diffusion method; type: functional
Summary of the method: (§3)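 Disc diffusion on Mueller-Hinton II agar. Compounds dissolved in DMSO. Strains stored at -80 °C and subcultured twice on tryptic soy agar before testing. Inhibition zones read after 35 °C, 18 h.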

Klebsiella pneumoniae [4] = assay: Antibacterial activity against Klebsiella pneumoniae ATCC 13883 measured after 18 hrs by CLSI broth dilution method; type: functional; settings: ATCC 13883, 18 h; summary of the method: as §2
Candida albicans [5] = assay: Antifungal activity against Candida albicans ATCC 90028 assessed as diameter of zone inhibition incubated for 24 hrs by CLSI disc diffusion method; type: functional
Summary of the method: (§4)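 Yeast disc diffusion on Mueller-Hinton agar supplemented with 2% glucose and 0.5 mg/L methylene blue. Compounds in DMSO. Yeasts subcultured on Sabouraud dextrose agar before testing. Zones read after 35 °C, 24 h.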

Acinetobacter baumannii [6] = assay: Antibacterial activity against Acinetobacter baumannii ATCC 19606 assessed as diameter of zone inhibition measured after 18 hrs by CLSI disc diffusion method; type: functional; summary of the method: as §3
Klebsiella pneumoniae [7] = assay: Antibacterial activity against Klebsiella pneumoniae ATCC 13883 assessed as fold reduction of MIC in presence of efflux pump inhibitor PAbetaN incubated for 18 hrs by broth microdilution method; type: functional; summary of the method: as §1
Escherichia coli [8] = assay: Antibacterial activity against Escherichia coli ATCC 25922 assessed as fold reduction of MIC in presence of efflux pump inhibitor PAbetaN incubated for 18 hrs by CLSI broth microdilution method; type: functional; summary of the method: as §1
Saccharomyces cerevisiae = assay: Antifungal activity against Saccharomyces cerevisiae ATCC 9763 assessed as decrease in fungal cell growth at 0.78 to 12.5 mg/L incubated for 24 hrs by CLSI broth dilution method; type: functional; settings: ATCC 9763, 24 h
Summary of the method: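 Yeast strain subcultured on Sabouraud dextrose agar for 24–48 h at 30 °C before testing. Compounds dissolved in DMSO.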

Pichia kudriavzevii = assay: Antifungal activity against Candida krusei ATCC 6258 assessed as decrease in fungal cell growth at 0.78 to 12.5 mg/L incubated for 24 hrs by CLSI broth dilution method; type: functional; settings: ATCC 6258, 24 h
Summary of the method: (§5)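 Yeast broth dilution in RPMI 1640 with 2% glucose, compounds in DMSO. Yeasts pre-grown on Sabouraud dextrose agar. Growth read after 35 °C, 24 h.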

Enterococcus faecalis = assay: Antibacterial activity against Enterococcus faecalis ATCC 29212 measured after 18 hrs by CLSI broth dilution method; type: functional; settings: ATCC 29212, 18 h; summary of the method: as §2
[9] = tested on: Meyerozyma guilliermondii; assay: Antifungal activity against Candida guilliermondii IBA 155 assessed as diameter of zone inhibition incubated for 24 hrs by CLSI disc diffusion method; type: functional; summary of the method: as §4
[10] = tested on: Bordetella bronchiseptica; assay: Antibacterial activity against Bordetella bronchiseptica ATCC 4617 assessed as diameter of zone inhibition measured after 18 hrs by CLSI disc diffusion method; type: functional; summary of the method: as §3
[11] = tested on: Stenotrophomonas maltophilia; assay: Antibacterial activity against Stenotrophomonas maltophilia ATCC 13637 assessed as fold reduction of MIC in presence of efflux pump inhibitor PAbetaN incubated for 18 hrs by broth microdilution method; type: functional; summary of the method: as §1
Candida tropicalis = assay: Antifungal activity against Candida tropicalis IBA 171 assessed as decrease in fungal cell growth at 0.78 to 12.5 mg/L incubated for 24 hrs by CLSI broth dilution method; type: functional; settings: IBA 171, 24 h; summary of the method: as §5
Staphylococcus aureus = assay: Antibacterial activity against Staphylococcus aureus ATCC 6538P measured after 18 hrs by CLSI broth dilution method; type: functional; summary of the method: as §2
Candida albicans [12] = assay: Antifungal activity against Candida albicans ATCC 90028 assessed as decrease in fungal cell growth at 0.78 to 12.5 mg/L incubated for 24 hrs by CLSI broth dilution method; type: functional; settings: ATCC 90028, 24 h; summary of the method: as §5
Acinetobacter baumannii [13] = assay: Antibacterial activity against Acinetobacter baumannii ATCC 19606 measured after 18 hrs by CLSI broth dilution method; type: functional; settings: ATCC 19606, 18 h; summary of the method: as §2
Serratia marcescens = settings: ATCC 13880
Pseudomonas aeruginosa [14] = assay: Antibacterial activity against Pseudomonas aeruginosa ATCC 27853 measured after 18 hrs by CLSI broth dilution method; type: functional; settings: ATCC 27853, 18 h; summary of the method: as §2
Enterococcus faecium [15] = assay: Antibacterial activity against Enterococcus faecium ATCC 6057 assessed as diameter of zone inhibition measured after 18 hrs by CLSI disc diffusion method; type: functional; summary of the method: as §3
[16] = tested on: Bordetella bronchiseptica; assay: Antibacterial activity against Bordetella bronchiseptica ATCC 4617 measured after 18 hrs by CLSI broth dilution method; type: functional; settings: ATCC 4617, 18 h; summary of the method: as §2
Proteus mirabilis [17] = assay: Antibacterial activity against Proteus mirabilis ATCC 12453 assessed as diameter of zone inhibition measured after 18 hrs by CLSI disc diffusion method; type: functional; summary of the method: as §3
Candida parapsilosis [18] = assay: Antifungal activity against Candida parapsilosis ATCC 22019 assessed as decrease in fungal cell growth at 0.78 to 12.5 mg/L incubated for 24 hrs by CLSI broth dilution method; type: functional; settings: Lodderomyces parapsilosis, ATCC 22019, 24 h; summary of the method: as §5
Candida parapsilosis [19] = assay: Antifungal activity against Candida parapsilosis ATCC 22019 assessed as diameter of zone inhibition incubated for 24 hrs by CLSI disc diffusion method; type: functional; summary of the method: as §4
Proteus mirabilis [20] = assay: Antibacterial activity against Proteus mirabilis ATCC 12453 measured after 18 hrs by CLSI broth dilution method; type: functional; settings: ATCC 12453, 18 h; summary of the method: as §2
Escherichia coli [21] = assay: Antibacterial activity against Escherichia coli ATCC 25922 assessed as diameter of zone inhibition measured after 18 hrs by CLSI disc diffusion method; type: functional; summary of the method: as §3
Burkholderia cepacia = assay: Antibacterial activity against Burkholderia cepacia ATCC 25416 assessed as diameter of zone inhibition measured after 18 hrs by CLSI disc diffusion method; type: functional; summary of the method: as §3
[22] = Dissociation constant, pKa1 of compound in 0.1 M NaOH by potentiometric analysis; type: physicochemical
Pseudomonas aeruginosa [23] = assay: Antibacterial activity against Pseudomonas aeruginosa ATCC 27853 assessed as diameter of zone inhibition measured after 18 hrs by CLSI disc diffusion method; type: functional, organism-based; summary of the method: as §3
[24] = tested on: Meyerozyma guilliermondii; assay: Antifungal activity against Candida guilliermondii IBA 155 assessed as decrease in fungal cell growth at 0.78 to 12.5 mg/L incubated for 24 hrs by CLSI broth dilution method; type: functional; settings: IBA 155, 24 h; summary of the method: as §5
[25] = tested on: Staphylococcus epidermidis; assay: Antibacterial activity against Staphylococcus epidermidis ATCC 12228 assessed as diameter of zone inhibition measured after 18 hrs by CLSI disc diffusion method; type: functional; summary of the method: as §3

Q: For C[Si]1(C)OB(O)c2cc(B(O)O)cc(F)c21, which “fold change (FC)” value (Proteus mirabilis [1]) is on record?
A: 4

Q: What about the MIC (Enterococcus faecium [2]) of the same molecule?
A: 200 µg/mL (≈ 834 µM)

Q: And the MIC [3]?
A: > 400 µg/mL

Q: And the “diameter of the inhibition zone (DIZ)” value (Bacillus subtilis)?
A: 22 mm

Q: What about the MIC (Klebsiella pneumoniae [4]) of the same molecule?
A: > 400 µg/mL

Q: And the “diameter of the inhibition zone (DIZ)” value (Candida albicans [5])?
A: inactive

Q: What about the “diameter of the inhibition zone (DIZ)” value (Acinetobacter baumannii [6]) of the same molecule?
A: inactive

Q: What about the “fold change (FC)” value (Klebsiella pneumoniae [7]) of the same molecule?
A: 8

Q: What about the “fold change (FC)” value (Escherichia coli [8]) of the same molecule?
A: 8

Q: And the MIC (Saccharomyces cerevisiae)?
A: 400 µg/mL (≈ 1670 µM)

Q: What about the MIC (Pichia kudriavzevii) of the same molecule?
A: 50 µg/mL (≈ 208 µM)

Q: And the MIC (Enterococcus faecalis)?
A: 400 µg/mL (≈ 1670 µM)

Q: And the “diameter of the inhibition zone (DIZ)” value [9]?
A: inactive

Q: What about the “diameter of the inhibition zone (DIZ)” value [10] of the same molecule?
A: inactive

Q: What about the “fold change (FC)” value [11] of the same molecule?
A: 16

Q: And the MIC (Candida tropicalis)?
A: 400 µg/mL (≈ 1670 µM)

Q: And the MIC (Staphylococcus aureus)?
A: 50 µg/mL (≈ 208 µM)

Q: What about the MIC (Candida albicans [12]) of the same molecule?
A: 400 µg/mL (≈ 1670 µM)

Q: And the MIC (Acinetobacter baumannii [13])?
A: > 400 µg/mL

Q: And the DIZ (Serratia marcescens)?
A: inactive

Q: And the MIC (Pseudomonas aeruginosa [14])?
A: > 400 µg/mL

Q: And the “diameter of the inhibition zone (DIZ)” value (Enterococcus faecium [15])?
A: 11 mm

Q: And the MIC [16]?
A: > 400 µg/mL

Q: And the “diameter of the inhibition zone (DIZ)” value (Proteus mirabilis [17])?
A: inactive

Q: What about the MIC (Candida parapsilosis [18]) of the same molecule?
A: 100 µg/mL (≈ 417 µM)

Q: And the “diameter of the inhibition zone (DIZ)” value (Candida parapsilosis [19])?
A: inactive

Q: What about the MIC (Proteus mirabilis [20]) of the same molecule?
A: > 400 µg/mL

Q: And the “diameter of the inhibition zone (DIZ)” value (Escherichia coli [21])?
A: inactive

Q: And the “diameter of the inhibition zone (DIZ)” value (Burkholderia cepacia)?
A: inactive

Q: What about the pKa [22] of the same molecule?
A: 6.6

Q: And the “diameter of the inhibition zone (DIZ)” value (Pseudomonas aeruginosa [23])?
A: inactive

Q: What about the MIC [24] of the same molecule?
A: 400 µg/mL (≈ 1670 µM)

Q: And the “diameter of the inhibition zone (DIZ)” value [25]?
A: 29 mm

Q: With C[Si]1(C)OB(O)c2cc(F)c(CO)c(F)c21 as the molecule, how does the “fold change (FC)” value (Proteus mirabilis [1]) read?
A: 4

Q: And the MIC (Enterococcus faecium [2])?
A: > 400 µg/mL

Q: What about the MIC [3] of the same molecule?
A: 200 µg/mL (≈ 819 µM)

Q: And the “diameter of the inhibition zone (DIZ)” value (Bacillus subtilis)?
A: 11 mm

Q: And the MIC (Klebsiella pneumoniae [4])?
A: > 400 µg/mL

Q: What about the “diameter of the inhibition zone (DIZ)” value (Candida albicans [5]) of the same molecule?
A: inactive

Q: What about the “diameter of the inhibition zone (DIZ)” value (Acinetobacter baumannii [6]) of the same molecule?
A: inactive

Q: What about the “fold change (FC)” value (Klebsiella pneumoniae [7]) of the same molecule?
A: 2

Q: And the “fold change (FC)” value (Escherichia coli [8])?
A: 4

Q: What about the MIC (Saccharomyces cerevisiae) of the same molecule?
A: 400 µg/mL (≈ 1640 µM)

Q: And the MIC (Pichia kudriavzevii)?
A: 400 µg/mL (≈ 1640 µM)

Q: What about the MIC (Enterococcus faecalis) of the same molecule?
A: > 400 µg/mL

Q: What about the “diameter of the inhibition zone (DIZ)” value [9] of the same molecule?
A: inactive

Q: And the “diameter of the inhibition zone (DIZ)” value [10]?
A: inactive

Q: What about the “fold change (FC)” value [11] of the same molecule?
A: 16

Q: And the MIC (Candida tropicalis)?
A: > 400 µg/mL

Q: What about the MIC (Staphylococcus aureus) of the same molecule?
A: 200 µg/mL (≈ 819 µM)

Q: What about the MIC (Candida albicans [12]) of the same molecule?
A: > 400 µg/mL

Q: What about the MIC (Acinetobacter baumannii [13]) of the same molecule?
A: 400 µg/mL (≈ 1640 µM)

Q: What about the DIZ (Serratia marcescens) of the same molecule?
A: inactive

Q: And the MIC (Pseudomonas aeruginosa [14])?
A: > 400 µg/mL

Q: And the “diameter of the inhibition zone (DIZ)” value (Enterococcus faecium [15])?
A: inactive

Q: And the MIC [16]?
A: > 400 µg/mL

Q: And the “diameter of the inhibition zone (DIZ)” value (Proteus mirabilis [17])?
A: inactive

Q: And the MIC (Candida parapsilosis [18])?
A: 400 µg/mL (≈ 1640 µM)

Q: What about the “diameter of the inhibition zone (DIZ)” value (Candida parapsilosis [19]) of the same molecule?
A: inactive

Q: And the MIC (Proteus mirabilis [20])?
A: > 400 µg/mL

Q: And the “diameter of the inhibition zone (DIZ)” value (Escherichia coli [21])?
A: inactive

Q: And the “diameter of the inhibition zone (DIZ)” value (Burkholderia cepacia)?
A: inactive

Q: And the pKa [22]?
A: 5.8

Q: What about the “diameter of the inhibition zone (DIZ)” value (Pseudomonas aeruginosa [23]) of the same molecule?
A: inactive

Q: What about the MIC [24] of the same molecule?
A: > 400 µg/mL

Q: And the “diameter of the inhibition zone (DIZ)” value [25]?
A: 19 mm
